Assay results from ChEMBL document CHEMBL1138329, “Pharmacokinetic/pharmacodynamic model-guided identification of hypoxia-selective 1,2,4-benzotriazine 1,4-dioxides with antitumor activity: the role of extravascular transport” (J Med Chem, 2007).

Assays:
[1] = Solubility in culture medium in presence of 5% fetal calf serum; assay type: physicochemical; conditions: culture medium with 5% fetal calf serum
SiHa [2] = test: Ratio of IC50 for SiHa cells under oxic conditions to hypoxic conditions after 4 hrs; assay type: functional, Homo sapiens
HT-29 [3] = test: Ratio of IC50 for HT29 cells under oxic conditions to hypoxic conditions after 4 hrs; assay type: functional, Homo sapiens
SiHa [4] = test: Cytotoxicity against human SiHa cells under hypoxic conditions after 4 hrs; assay type: functional, cell-based
HT-29 [5] = test: Diffusion coefficient, D in HT29 multicellular layers; assay type: ADME, cell-based; conditions: human
Outline: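 HT29 multicellular layers were grown 3 days on collagen-coated Teflon membranes, equilibrated 60 min under 95% O2/5% CO2 at 37 °C, then placed in a diffusion chamber. Donor and receiver were sampled up to 5 h and assayed by HPLC. D came from fitting both profiles to a Fickian model with membrane and MCL in series, corrected by support-only Ds.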

HT-29 [6] = test: Cytotoxicity against human HT29 cells under hypoxic conditions after 4 hrs; assay type: functional, cell-based; conditions: HT-29, 4 h
HT-29 [7] = test: Effect on human HT29 cells under hypoxic conditions assessed as drug level causing 10% clonogenic survival; assay type: functional
Outline: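 HT29 suspensions (1 or 2 × 10^6 cells/mL) in serum-free medium were stirred under 5% CO2/95% N2 for 90 min. Drug was added from deoxygenated DMSO stock at a level giving about 10% survival at 1 h, and samples were taken up to 3 h. Clonogenic survival (14 days, methylene blue) was fitted with the HPLC concentration–time data, and the 10% survival exposure was interpolated.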

Structure (SMILES) | solubility [1] [mM] | Ratio IC50 (SiHa [2]) | Ratio IC50 (HT-29 [3]) | IC50 (SiHa [4]) [nM] | D (HT-29 [5]) [cm²/s] | IC50 (HT-29 [6]) [nM] | Activity (HT-29 [7]) [µM·h]
[O-][n+]1nc(NCCN2CCCCC2)[n+]([O-])c2ccccc21 | > 49 | 55 | 24 | 1100 | 7.23e-07 | 1800 | 2.8
COc1ccc2c(c1)[n+]([O-])c(NCCCN1CCOCC1)n[n+]2[O-] | > 44 | 447 | >8 | 10200 | – | 22000 | 149.7
CN(C)CCCNc1n[n+]([O-])c2ccccc2[n+]1[O-] | 38 | 82 | 49 | 2300 | 1.87e-07 | 3400 | 7.8
CC1CCCC(C)N1CCNc1n[n+]([O-])c2ccccc2[n+]1[O-] (stereo unspecified) | 48 | 41 | 15 | 900 | 6.81e-07 | 2200 | 5.7
CCN(CC)CCNc1n[n+]([O-])c2ccc(Cl)cc2[n+]1[O-] | 23 | 28 | 43 | 200 | – | 300 | –
[O-][n+]1nc(NCCN2CCCCC2)[n+]([O-])c2cc(Cl)ccc21 | 3.2 | 18 | 19 | 200 | 1.1e-06 | 400 | –
CCCN(CCC)CCNc1n[n+]([O-])c2ccc(Cl)cc2[n+]1[O-] | 0.6 | 21 | 9 | 300 | – | 600 | –
COc1ccc2c(c1)[n+]([O-])c(NCCCN1CCC(C#N)C1)n[n+]2[O-] (stereo unspecified) | 47 | 36 | 41 | 31900 | – | 40600 | 211.4
CCN(CC)CCNc1n[n+]([O-])c2ccc(C)cc2[n+]1[O-] | > 49 | 35 | 51 | 300 | – | 1000 | 8.3
CCOc1ccc2c(c1)[n+]([O-])c(NCCCN1CCOCC1)n[n+]2[O-] | > 51 | 140 | 52 | 7600 | – | 18000 | 260.6
Cc1ccc2c(c1)[n+]([O-])c(NCCCN1CCC(C#N)C1)n[n+]2[O-] (stereo unspecified) | 49 | 54 | 54 | 9200 | – | 14100 | 62.2
CC(C)(C)c1ccc2c(c1)[n+]([O-])c(NCCN1CCCCC1)n[n+]2[O-] | 28 | 121 | 31 | 600 | 1.5e-06 | 4000 | 30.3
CC(C)(C)c1ccc2c(c1)[n+]([O-])c(NCCN1CCOCC1)n[n+]2[O-] | 1.8 | 55 | 13 | 10900 | – | 61200 | –
CCCN(CCC)CCNc1n[n+]([O-])c2ccc(C(C)(C)C)cc2[n+]1[O-] | 32 | 35 | 18 | 3800 | 1.75e-06 | 8300 | 66.6
COc1ccc2c(c1)[n+]([O-])c(NCCN1CCOCC1)n[n+]2[O-] | 48 | 70 | >39 | 40900 | – | 103000 | –
[O-][n+]1nc(NCCN2CCCC2)[n+]([O-])c2ccccc21 | 61 | 132 | 70 | 200 | – | 600 | 3.6
CN(C)CCNc1n[n+]([O-])c2ccccc2[n+]1[O-] | 50 | 157 | 80 | 200 | – | 700 | 3.2
CC(C)c1ccc2c(c1)[n+]([O-])c(NCCN(C)C)n[n+]2[O-] | 42 | 104 | 120 | 1100 | – | 1900 | 11.6
CCN(CC)CCNc1n[n+]([O-])c2ccc(C(C)C)cc2[n+]1[O-] | 45 | 113 | 122 | 800 | – | 2000 | 18.6
CC(C)c1ccc2c(c1)[n+]([O-])c(NCCN1CCCCC1)n[n+]2[O-] | 18 | 65 | 41 | 1100 | – | 2700 | 15.2
CCCN(CCC)CCNc1n[n+]([O-])c2ccc(C(C)C)cc2[n+]1[O-] | 39 | 65 | 35 | 900 | – | 4400 | 41.6
CCN(CC)CCNc1n[n+]([O-])c2ccc(C(C)(C)C)cc2[n+]1[O-] | > 48 | 90 | 37 | 900 | – | 4300 | 33.1
CCc1ccc2c(c1)[n+]([O-])c(NCCN1CCCCC1)n[n+]2[O-] | 39 | 50 | 65 | 1000 | – | 1500 | 11.9
CC(C)c1ccc2c(c1)[n+]([O-])c(NCCN1CCOCC1)n[n+]2[O-] | 30 | 33 | 14 | 15500 | – | 45100 | 217.8
COc1ccc2c(c1)[n+]([O-])c(NCCN1C(C)CCCC1C)n[n+]2[O-] (stereo unspecified) | 29 | 121 | 34 | 1000 | – | 3900 | 26.1
